Assay [1] concerns the target Melanocortin receptor 3 (Homo sapiens, UniProt P41968). Put plainly: Binding affinity towards human melanocortin 3 receptor (hMC3R) using [125I]NDP-alpha-MSH as radioligand. The gist of the method: (§1)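 Nonspecific binding taken with excess unlabeled NDP-MSH. Stopped by rapid filtration through GF/C glass-fibre filters, three ice-cold water washes, bound radioactivity by scintillation counting. IC50 from nonlinear regression of concentration curves.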

Assay [2] deals with T1, Melanocortin receptor 4 (Homo sapiens, UniProt P32245). As to the kind of experiment: Binding affinity towards human melanocortin 4 receptor (hMC4R) using [125I]NDP-alpha-MSH as radioligand. The gist of the method:
as §1

Assay [3] addresses T1, Melanocortin receptor 4. Put plainly: Intracellular levels of cAMP in HEK 293 cells expressing human melanocortin 4 receptor (hMC4R). It is filed as cell-based, HEK293. The gist of the method: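 Cells seeded at 75,000/well on fibronectin and assayed about 48 h later. Medium replaced with DMEM containing IBMX, peptide added across a six-point dilution range starting at 0.1 nM, 30 min at 37 °C. Lysis stopped the reaction; cAMP quantified by chemiluminescent ELISA. EC50 reported as mean ± SEM of two determinations.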

For assay [4], the target named is Melanocyte-stimulating hormone receptor (Mus musculus, UniProt Q01727). Put plainly: Binding affinity towards mouse Melanocortin 1 receptor (mMC1R) using [125I]NDP-alpha-MSH as radioligand. Put shortly: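 Receptor membranes ([…]) incubated 2 h at 30 °C in assay buffer with test compound at various concentrations plus 0.2 nM 125I-NDP-α-MSH. Nonspecific binding taken with excess unlabeled NDP-MSH. Stopped by rapid filtration through GF/C glass-fibre filters, three ice-cold water washes, bound radioactivity by scintillation counting. IC50 from nonlinear regression of concentration curves.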
Chain of Melanocyte-stimulating hormone receptor (Q01727 whole entry): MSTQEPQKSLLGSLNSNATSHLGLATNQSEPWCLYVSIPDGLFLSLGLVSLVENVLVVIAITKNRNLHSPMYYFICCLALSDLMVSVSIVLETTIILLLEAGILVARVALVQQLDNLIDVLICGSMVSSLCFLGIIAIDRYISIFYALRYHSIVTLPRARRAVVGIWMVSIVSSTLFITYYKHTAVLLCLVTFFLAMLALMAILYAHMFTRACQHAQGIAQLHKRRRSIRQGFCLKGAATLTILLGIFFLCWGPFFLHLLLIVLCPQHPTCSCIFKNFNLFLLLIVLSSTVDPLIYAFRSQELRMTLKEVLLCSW

T1 sequence (P32245 whole entry): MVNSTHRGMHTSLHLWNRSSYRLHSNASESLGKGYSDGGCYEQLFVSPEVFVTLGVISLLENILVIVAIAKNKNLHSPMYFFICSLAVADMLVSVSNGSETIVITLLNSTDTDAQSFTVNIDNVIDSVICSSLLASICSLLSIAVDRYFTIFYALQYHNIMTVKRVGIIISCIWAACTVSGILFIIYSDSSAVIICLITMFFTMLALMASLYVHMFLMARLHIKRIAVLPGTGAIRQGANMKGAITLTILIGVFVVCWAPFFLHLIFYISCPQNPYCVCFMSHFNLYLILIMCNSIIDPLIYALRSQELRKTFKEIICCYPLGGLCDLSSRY
Chain of Melanocortin receptor 3 (P41968 whole entry): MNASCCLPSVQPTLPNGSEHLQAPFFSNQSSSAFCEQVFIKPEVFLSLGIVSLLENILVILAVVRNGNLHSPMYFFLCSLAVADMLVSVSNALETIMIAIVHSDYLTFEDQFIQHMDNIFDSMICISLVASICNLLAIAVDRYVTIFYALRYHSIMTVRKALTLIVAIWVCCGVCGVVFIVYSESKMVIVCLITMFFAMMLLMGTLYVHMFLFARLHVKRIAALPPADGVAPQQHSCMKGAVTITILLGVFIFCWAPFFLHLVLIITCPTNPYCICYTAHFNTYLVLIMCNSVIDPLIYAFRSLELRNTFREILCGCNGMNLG

The term IC50 denotes the concentration needed to halve the response being measured. A higher IC50 goes with a need for much substance. What is called EC50 is the concentration giving half of the maximal effect. Consider `CC(=O)N[C@H](Cc1ccccc1)C(=O)N(CCCCNC(=N)N)C1CCC(N(CCc2c[nH]c3ccccc23)C(C)=O)CC1` (stereo in doubt; trans), for which the IC50 was over 10 µM in assay [1], 3.5 µM in assay [2] and over 10 µM in assay [4]. The compound further returned an EC50 in assay [3] of 0.68 µM.

`CC(=O)N(CCCCN=C(N)N)C1CCC(N(CCc2c[nH]c3ccccc23)C(C)=O)CC1` (stereo not drawn): the IC50 in assay [1], in assay [2] and in assay [4] was over 10 µM in each case.

On to `CC(=O)N[C@H](Cc1ccccc1)C(=O)N(CCCCNC(=N)N)C1CCC(N(CCc2c[nH]c3ccccc23)C(C)=O)CC1` (stereo in doubt; cis), for which the IC50 in assay [1] was determined as 0.28 µM; in assay [2], 0.0077 µM; in assay [4] it was 0.051 µM. In assay [3], this compound came in with an EC50 of 0.004 µM.

On to `CC(=O)N[C@@H](Cc1ccccc1)C(=O)N(CCCCN=C(N)N)C1CCC(N(C)C(C)=O)CC1` (stereo partly drawn), for which the IC50 was over 10 µM in assay [1], over 10 µM in assay [2] and 9 µM in assay [4].

`CC(=O)N[C@@H](Cc1ccccc1)C(=O)N(CCCCN)C1CCC(N(CCc2c[nH]c3ccccc23)C(C)=O)CC1` (stereo partly drawn): the IC50 was over 10 µM in assay [1], 9.25 µM in assay [2] and 10 µM in assay [4].

`CC(=O)N[C@H](Cc1ccccc1)C(=O)N(CCCCNC(=N)N)C1CCC(N(CCc2c[nH]c3ccccc23)C(C)=O)CC1` (stereo in doubt; 11): the IC50 in assay [2] is 0.5 µM.

Source of the values: ChEMBL document CHEMBL1136814, “Design of a new peptidomimetic agonist for the melanocortin receptors based on the solution structure of the peptide ligand, Ac-Nle-cyclo[Asp-Pro-DPhe-Arg-Trp-Lys]-NH(2)” (Bioorg Med Chem Lett, 2003).
